Published values of several laboratories.
Each line is one published result; the experiments were not run side by side.
Target: Mitogen-activated protein kinase 9 (MAPK9, Homo sapiens, UniProt P45984)

Structure (SMILES)	read-out	mode	method	concentration	endpoint	result
C=CC(=O)N1CCC([C@@H]2CCNc3c(C(N)=O)c(-c4ccc(Oc5ccccc5)cc4)nn32)CC1	enzyme activity	inhibitor		1 µM	inhibition	0%
N#Cc1ccc(NC(=O)Nc2ccccc2)cc1	cell-free assay		competition with immobilised ligand	25 µM	remaining binding	100%
C=CC(=O)N1CCC[C@@H](n2nc(-c3ccc(Oc4ccccc4)cc3)c3c(N)ncnc32)C1	enzyme activity	inhibitor		1 µM	inhibition	21%
Cc1ccc(NC(=O)c2ccnc(C(F)(F)F)c2)cc1-c1cc(OCCO)nc(N2CCOCC2)c1	binding		competition with immobilised ligand	1 µM	remaining binding	83%
C1=C/COCc2cc(ccc2OCCN2CCCC2)Nc2nccc(n2)-c2cccc(c2)COC/1	cell-free assay			0.1 µM	remaining signal	47%
C#Cc1cnc(Nc2ccnc(CO)c2)nc1Nc1ccccc1S(C)(=O)=NC#N (stereo not drawn)	cell-free assay			1 µM	remaining signal	58%
COc1ccc2oc(-c3ccc4nc(N)oc4c3)c/c(=N\c3ccccc3NC(=O)CCN)c2c1	binding			1 µM	remaining binding	98%
C[C@H]1CC[C@H](n2c3cnccc3c3cnc(Nc4ccc5c(n4)CCN(C(=O)CO)C5)nc32)CC1	binding		competition with immobilised ligand	1 µM	remaining binding	2.6%
CCCCC(=O)Nc1ccc(-c2ccc3ncn(CCC)c(=O)c3c2)cn1	binding		competition with immobilised ligand	0.5 µM	remaining binding	68%
